This is a sample that favours compounds with a hit; in the whole collection about 1.8% have one here.
CCR6 antag: CCR6 receptor antagonists, primary screen, cell-based, CHO-K1, luminescence, beta-arrestin, uHTS | C-C chemokine receptor type 6 (Homo sapiens), P51684 | CHO-K1 CCR6 PathHunter beta-arrestin, CCL20-stimulated | inhibition, % at 20 µM | hit rate 0.49% among 340,000;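 active = compounds whose inhibition of the agonist-driven luminescence signal at 20 µM reaches about 50%, limit read from the data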;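 note: cells stimulated with CCL20 at 14 nM final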
Target sequence (P51684 whole entry, looked up): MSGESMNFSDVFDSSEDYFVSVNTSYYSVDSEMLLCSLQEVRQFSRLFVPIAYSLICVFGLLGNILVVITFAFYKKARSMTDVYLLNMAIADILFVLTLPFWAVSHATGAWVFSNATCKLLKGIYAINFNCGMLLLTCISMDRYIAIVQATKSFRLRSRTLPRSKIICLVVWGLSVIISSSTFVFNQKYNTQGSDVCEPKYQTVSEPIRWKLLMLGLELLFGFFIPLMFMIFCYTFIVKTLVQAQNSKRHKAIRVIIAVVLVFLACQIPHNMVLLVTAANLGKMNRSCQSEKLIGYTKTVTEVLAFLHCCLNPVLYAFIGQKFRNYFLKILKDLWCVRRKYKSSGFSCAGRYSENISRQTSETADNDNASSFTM
Beta2AR agonist: beta2AR agonists driving receptor internalization, primary screen, cell-based, FAP fluorogen, flow cytometry; Beta-2 adrenergic receptor (Homo sapiens), P07550; Am2.2-beta2AR cells; response, % (test concentration not listed); hit rate 0.43% among 340,000; AID 504454, 2011;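 active = response above a set limit, near 3 SD of response in nonfluorescent compounds, cut at about 42% in these data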
EBI2 block: EBI2 receptor antagonists, beta-arrestin recruitment, primary screen, cell-based, luminescence, 7a,25-OHC stimulation, uHTS | hit rate 0.81% among 360,000 | G-protein coupled receptor 183 (Homo sapiens), P32249 | AID 651636, 2012 | 7a,25-OHC stimulated | inhibition, % at 5 µM; in the data active = inhibition above about 38%;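 note: enzyme fragment complementation signal reports receptor beta-arrestin coupling in cells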
CXCR6 block: CXCR6 receptor inhibitors, primary screen, cell-based, beta-arrestin, luminescence, CHO-K1 PathHunter, 1536-well; hit rate 0.36% among 360,000; inhibition, % at 20 µM; C-X-C chemokine receptor type 6 (Homo sapiens), O00574; in the data active = inhibition above about 34%, passing the limit was not always enough;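 note: antagonist mode with CXCL16 agonist at 10 nM final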
APJ antag: antagonists of human apelin receptor APJ, primary screen, CHO-K1 cells, beta-arrestin complementation, luminescence | hit rate 0.32% among 330,000 | inhibition, % at 20 µM | AID 2521, 2010;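 active = inhibition above about 40% at 20 µM, limit read from the data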;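 note: cells challenged with 10 nM apelin-13 agonist together with compound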
APJ agonist: agonists of human apelin receptor APJ, primary screen, CHO-K1 cells, PathHunter beta-arrestin, luminescence; P35414; 0% DMSO wells, 100% apelin; activation, % at 20 µM; hit rate 0.11% among 330,000;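 active = activation more than six SD over the plate average, tested at 20 µM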
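Test system: CHO-K1 APJ beta-arrestin complementation cell line | Compound: Single test compound dose, 20 µM final, 1% DMSO | Incubation: Compound 90 min 25 °C, reagent 1 h | Measured by: beta-gal luminescence | Read-out basis: APJ–arrestin association signal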
APJ antag conf: APJ antagonists blocking beta-arrestin recruitment, confirmation, cell-based, luminescence, single concentration, uHTS hits | shares compounds with APJ antag | antagonist mode | inhibition, % at 20 µM | hit rate 66% among 950 | AID 2766, 2010; in the data active = inhibition above about 50%
A number is an active result; i = inactive; nt = no result given.

SMILES	CCR6 antag	Beta2AR agonist	EBI2 block	CXCR6 block	APJ antag	APJ agonist	APJ antag conf
CC(=O)c1ccc(S(=O)(=O)Nc2ccc(C(=O)NCCCn3ccnc3)cc2)cc1	i	i	i	i	i	i	nt
COc1ccc(C(=O)Oc2coc(CSc3nnc(NC(=O)c4cccs4)s3)cc2=O)cc1	i	i	i	i	i	i	nt
C=CCN(c1ccccc1OC)S(=O)(=O)c1cccc(C(=O)OCC(=O)c2c(N)n(C)c(=O)n(C)c2=O)c1	i	i	i	i	nt	nt	nt
CC(OC(=O)CN1C(=O)c2ccccc2C1=O)C(=O)N(C)c1ccccc1 (configuration not stated)	i	i	i	i	i	i	nt
Nc1ccc(-c2c3ccc(=O)cc-3oc3cc(O)ccc23)cc1C(=O)O	i	i	i	i	41	i	i
CCN(C)C1CN(Cc2cn(Cc3ccc(C)cc3)nn2)S(=O)(=O)C1 (configuration not stated)	nt	nt	i	i	nt	nt	nt
COc1cccc(NC(=O)c2cc3c(=O)n4ccccc4nc3n(CC(C)C)c2=N)c1	i	i	i	i	41	i	i
CC(C)(C)C(=O)NC(=S)NNC(=O)c1ccc(-c2ccccc2)cc1	102	i	i	84	66	i	112
Fc1cc2ncn(Cc3ccccc3)c2cc1F	i	i	i	i	61	i	i
N#Cc1cccc(-c2csc(C(O)c3ccc(F)cc3)n2)c1 (configuration not stated)	nt	nt	i	i	nt	nt	nt
Cc1ccc(S(=O)(=O)N2[C@@H](c3cccc(Cl)c3)C(C(=O)O)=CC[C@H]2c2ccc(C(C)C)cc2)cc1	i	i	i	i	i	i	nt
CC(C)(C)N(Cc1ccccc1)C(=O)c1cc2ccccc2o1	i	i	i	i	45	i	i
Oc1ccc(N=Nc2ccc3c(c2)OCCO3)c(O)c1	i	i	i	i	i	i	nt
O=C(C[C@H]1CC[C@H](NC(=O)Nc2ccccc2F)[C@@H](CO)O1)NCc1ccc(-c2ccccc2)cc1	nt	nt	i	nt	nt	nt	nt
O=C1C(=O)c2ccccc2C(O)=C1c1ccccc1F	i	i	i	i	i	i	nt
CC1Nc2ncnc(N3CCOCC3)c2N(Cc2ccccc2)C1=O (configuration not stated)	i	i	i	i	i	i	nt
Cc1ccc(NC(=O)CCNS(=O)(=O)c2ccc3c(c2)CCC(=O)N3)c(Br)c1	i	i	i	i	41.0	i	i
CCCN(CCC)C(=S)NC(=O)c1ccc(-c2ccccc2)cc1	i	i	i	i	45	i	i
Cc1ccc(C(=O)COC(=O)CNC(=O)Cc2ccccc2)cc1[N+](=O)[O-]	68	i	i	i	45	i	62
COC(=O)[C@]1(Sc2ccc(C)cc2)CC(=O)N[C@@H]1c1ccccc1	nt	nt	i	i	nt	nt	nt
COc1ccc(N=Nc2ccc(O)c3ncccc23)cc1	i	i	i	i	46	i	84
O=[N+]([O-])c1cc(S(=O)(=O)Nc2cccc(Cl)c2)ccc1N/N=C/c1ccc(N2CCOCC2)cc1	50.3	i	i	i	48.5	i	95.5
Cc1ccc(NC(=O)Cn2nnc(C(=O)Nc3ccc(C)c(C)c3)c2N)cc1	i	i	i	i	55	i	i
CCOC(=O)c1c(NC(=O)CN2CCCc3ccccc32)sc(C)c1C	i	i	i	i	i	i	nt
COc1cc(/C=N/NC(=O)c2ccc(NC(=O)C3CCCCC3)cc2)ccc1O	i	i	i	i	48.1	i	i
SMILES	CCR6 antag	Beta2AR agonist	EBI2 block	CXCR6 block	APJ antag	APJ agonist	APJ antag conf
O=CNC1(c2ccccc2)CCCCC1	i	i	i	i	nt	nt	nt
Cc1cc(Nc2nc3ccccc3nc2Cl)n(-c2ccc([N+](=O)[O-])cc2)n1	56	i	i	i	49	i	i
COCCN(C(=O)c1csnn1)C(C(=O)NC1CCCC1)c1ccccc1F (configuration not stated)	i	i	i	i	53	i	i
CC(C)(C)NC(=O)C1c2ccccc2OCC(=O)N1CCCN1CCOCC1 (configuration not stated)	nt	nt	i	i	nt	nt	nt
O=[N+]([O-])c1ccc(NS(=O)(=O)c2ccc(Cl)c(Cl)c2)cc1	nt	nt	i	i	nt	nt	nt
Cc1cc(C)cc(NC(=O)N2CCC(C(=O)c3ccc(F)cc3)CC2)c1	i	i	i	i	i	i	nt
CN(C)CCN(Cc1ccco1)C(=O)c1cc2c(Cl)nc3ccccc3c2s1	i	i	i	i	41.0	i	69.1
CCN1C(=O)/C(=C2\C=Cc3ccccc3N2CC)SC1=S	84	i	i	57	43	i	100
COc1ccc(CC(=O)NNC(=O)c2cc(Cl)ccc2OC)cc1	i	i	i	i	i	i	nt
Nc1nc2c(c(=O)[nH]1)C(c1ccccc1)C1=C(N2)c2ccccc2C1=O (configuration not stated)	i	i	i	i	45	i	i
Cc1ccc(C(=O)COC(=O)CNC(=O)c2ccc(Br)o2)cc1[N+](=O)[O-]	i	i	i	i	48	i	66
COc1cccc(N=Nc2ccc3cccnc3c2O)c1	i	i	i	i	61	i	61
O=S(=O)(O)c1cccc(N=Nc2c(O)ccc3ccccc23)c1	i	i	i	i	49.0	i	58.3
O=C(NCc1cccnc1)/C(=C/c1ccc(-c2cccc(Cl)c2)o1)S(=O)(=O)c1ccccc1	i	i	i	i	i	i	nt
COc1ccccc1CN1C(=NC(=O)CCC2CCCC2)SC2CS(=O)(=O)CC21 (configuration not stated)	i	i	i	i	47	i	i
CCOc1ccc(N=Nc2c(=O)[nH]n3c(=O)cc(C)[nH]c23)cc1	i	i	i	i	47	i	i
COc1cc(SC)ccc1C(=O)OCC(=O)NCC(C)C	i	i	i	i	41.5	i	i
CN1C(=O)/C(=C/c2cc(N=Nc3ccccc3)ccc2O)SC1=S	74	i	47	51	60	i	105
CC(C)(C)c1cc(Cl)c(O)c(NC(=S)NC(=O)c2cccnc2)c1	52	i	i	40	67	i	78
O=C(NCC(O)CO)c1csc(Nc2cccc3ccccc23)n1 (configuration not stated)	i	i	i	i	i	i	nt
CC(C)Oc1cc(F)ccc1-c1cc(C(=O)Nc2ccccc2)[nH]n1	nt	nt	i	i	nt	nt	nt
